Results on one compound are retold here after ChEMBL document CHEMBL4033794, “Discovery of Trifluoromethyl Glycol Carbamates as Potent and Selective Covalent Monoacylglycerol Lipase (MAGL) Inhibitors for Treatment of Neuroinflammation” (J Med Chem, 2018).

≈ marks a conversion by molar mass, not a printed value. Calls of active or inactive are those of the source. No cut-off for these calls is given here. Where only a bound is given, the exact number is not on record here.

A short description of series [1]: Ratio of unbound AUClast in C57BL6J mouse brain to plasma at 1 mg/kg, sc measured up to 24 hrs post dose by HPLC-MS/MS analysis. The note with it: brain and plasma.
Series [2] deals with T1, Fatty-acid amide hydrolase 1 (Homo sapiens, UniProt O00519).
T1 sequence (O00519 whole entry): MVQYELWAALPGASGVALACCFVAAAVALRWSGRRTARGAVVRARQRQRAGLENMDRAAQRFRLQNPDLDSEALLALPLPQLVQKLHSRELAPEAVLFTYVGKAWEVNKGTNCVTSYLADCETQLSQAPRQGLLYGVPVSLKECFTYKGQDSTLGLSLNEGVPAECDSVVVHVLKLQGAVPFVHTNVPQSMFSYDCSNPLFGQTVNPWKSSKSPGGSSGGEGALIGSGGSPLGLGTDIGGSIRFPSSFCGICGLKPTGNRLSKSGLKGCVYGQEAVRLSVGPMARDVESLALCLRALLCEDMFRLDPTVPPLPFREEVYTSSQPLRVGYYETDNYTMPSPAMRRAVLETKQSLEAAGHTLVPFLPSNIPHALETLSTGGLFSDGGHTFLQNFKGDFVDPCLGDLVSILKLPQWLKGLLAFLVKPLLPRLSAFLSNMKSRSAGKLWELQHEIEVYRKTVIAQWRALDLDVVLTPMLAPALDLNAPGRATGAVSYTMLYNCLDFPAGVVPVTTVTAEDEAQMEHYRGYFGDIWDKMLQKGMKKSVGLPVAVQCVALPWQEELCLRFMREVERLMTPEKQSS
Put plainly: Inhibition of recombinant human FAAH using fluorogenic arachidonoyl-AMC as substrate preincubated for 30 mins followed by substrate addition measured after 60 mins by fluorescence based assay. The gist of the method:
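Human recombinant FAAH (0.0125 U final) in 50 mM Tris pH 9.0, 1 mM EDTA, preincubated 30 min at room temperature with compound (30 μM to 0.3 nM final); arachidonoyl-AMC 5 μM added, 60 min reaction, read Ex/Em 355/460. Inhibition vs no-compound and full-inhibition controls; four-parameter fit; geometric mean of ≥3 experiments.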

Series [3] can be described thus: Lipophilicity, log D of the compound by HPLC analysis. The format is physicochemical. In outline: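 LogD determined by an HPLC-based (eLogD) method.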
Series [4] can be described thus: Thermodynamic solubility of the compound at pH 6.5 after 24 hrs. The format is physicochemical. The following applies: buffer, read-out: Therm_solubility.
Series [5] in a line: Intrinsic clearance in human liver microsomes. The format is ADME, microsome. The note with it: read-out: CLH. In outline: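 Substrate depletion in human liver microsomes; intrinsic clearance scaled to mL/min/kg.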
For series [6], the target named is T2, Cannabinoid receptor 1 (Homo sapiens, UniProt P21554). Put plainly: Agonist activity at human CB1 receptor expressed in CHOK1 cells assessed as […] after 20 mins by HTRF assay. The format is functional, cell-based.
A short description of series [7]: Plasma clearance in Wistar Hannover rat at 1 mg/kg, iv administered as bolus dose via jugular vein cannula measured up to 24 hrs post dose by HPLC-MS/MS analysis. The series is classed as ADME, organism-based. In outline:
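Rats (n = 2) given 1 mg/kg IV bolus via jugular vein cannula, solution in 3% DMA/10% Solutol HS15/10% Miglyol/77% of 20% SBECD in water, 1 mL/kg. Carotid cannula blood pre-dose and 0.083–24 h; plasma by HPLC-MS/MS; non-compartmental analysis.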

The nature of series [8]: Intrinsic clearance in human hepatocytes. The note with it: read-out: CLH. The format is ADME, cell-based, Hepatocyte. The gist of the method:
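Substrate depletion in cryopreserved human hepatocytes; scaled intrinsic clearance in mL/min/kg.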

A short description of series [9]: Intrinsic clearance in human hepatocytes in presence of CYP inhibitor ABT. The note with it: with ABT (CYP inhibitor), concentration not stated, read-out: CLH. The series is classed as ADME, cell-based, Hepatocyte. In outline: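 Cryopreserved human hepatocyte substrate-depletion assay run with ABT present; scaled intrinsic clearance in mL/min/kg.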
Series [10] in a line: Plasma clearance in Beagle dog at 1 mg/kg, iv administered via cephalic vein measured up to 24 hrs post dose by HPLC-MS/MS analysis. The format is ADME, organism-based, Canis lupus familiaris. The gist of the method:
(§1)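 Fasted male beagles (n = 2), fed ~4 h post-dose, given 1 mg/kg IV bolus via cephalic vein in 3% DMA/10% Solutol HS15/10% Miglyol/77% of 20% SBECD, 0.5 mL/kg. Jugular blood pre-dose and 0.083–24 h; plasma HPLC-MS/MS; non-compartmental analysis.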

Series [11] is described as follows: Volume of distribution in Beagle dog at 1 mg/kg, iv administered via cephalic vein measured up to 24 hrs post dose by HPLC-MS/MS analysis. The format is ADME, organism-based, Canis lupus familiaris. The following applies: in vivo. In outline: as §1
Series [12] can be described thus: Volume of distribution in non-human primate at 1 mg/kg, iv administered via cephalic vein measured up to 24 hrs post dose by HPLC-MS/MS analysis. The format is ADME, organism-based, Macaca mulatta. The following applies: rhesus monkey, in vivo. The gist of the method: (§2)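 Fasted male non-human primates (n = 2), fed ~1 h post-dose; 1 mg/kg IV bolus via saphenous or cephalic vein in 3% DMA/10% Solutol HS15/10% Miglyol/77% of 20% SBECD, 0.5 mL/kg. Femoral blood pre-dose and 0.083–24 h; plasma HPLC-MS/MS; non-compartmental analysis.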

A short description of series [13]: Half life in non-human primate at 1 mg/kg, iv administered via cephalic vein measured up to 24 hrs post dose by HPLC-MS/MS analysis. The format is ADME, organism-based, Macaca mulatta. The note with it: rhesus monkey, in vivo. The gist of the method: as §2
Series [14] can be described thus: Unbound fraction in C57BL6J mouse plasma at 1 mg/kg, sc measured up to 24 hrs post dose by HPLC-MS/MS analysis. The format is ADME, organism-based.
In series [15] the target is CYP2C9 (Homo sapiens, UniProt P11712). Put plainly: Inhibition of CYP2C9 (unknown origin) at 3 uM. The series is classed as ADME. In outline:
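Competitive inhibition screen of CYP3A4, 2D6, 2C9, 2C8 and 1A2 using isoform-relevant probe substrates, compound at 3 μM.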

A short description of series [16]: Cmax in C57BL6J mouse brain at 1 mg/kg, sc up to 24 hrs post dose. More on the design: dose 1 mg/kg, route subcutaneous. The format is ADME, organism-based.
In series [17] the test system is Mus musculus. The series can be described thus: Anti-inflammatory activity in C57BL6J mouse assessed as reduction in LPS-induced TNFalpha levels in brain at 1 mg/kg, sc administered 30 mins after LPS challenge measured at 4 hrs post LPS challenge. The series is classed as functional, organism-based. In outline:
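LPS 20 mg/kg IP or saline, then 1 mg/kg SC compound or vehicle at 30 min; hemi-brains taken at 4 h, homogenized in PBS with protease inhibitors, spun 100,000 rcf 45 min at 4°C; IL-1β and TNFα measured by Meso Scale electrochemiluminescence panel, with protein measured by BCA.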

Series [18] addresses T2, Cannabinoid receptor 1. The series can be described thus: Displacement of [3H]CP55940 from human CB1 receptor expressed in CHOK1 cell membranes at 10 uM after 120 mins by scintillation counting method.
Series [19] concerns Mus musculus. Put plainly: Time at which unbound brain concentration stays above in vitro MAGL IC50 in C57BL6J mouse at 1 mg/kg, sc up to 24 hrs post dose. The gist of the method: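 Male C57BL6J mice dosed 1 mg/kg SC in DMSO:Cremophor:saline 5:5:90, 10 mL/kg; plasma and brain taken at 0.5, 1, 2, 4, 8, 12, 24 h. Drug measured in plasma and cerebellum; 2-AG and arachidonic acid in brain hemisphere, compared with vehicle-treated mice.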

Series [20] is filed under the species Mus musculus. The following applies: C57BL6J, 1 mg/kg.
The species entered for series [21] is Mus musculus. The following applies: C57BL6J, 1 mg/kg. This is another data set of the same source.
The species named for series [22] is Mus musculus. The following applies: C57BL6J, 1 mg/kg. The source holds these as a separate data set.
The species named for series [23] is Mus musculus. The note with it: C57BL6J, 1 mg/kg. The source holds these as a separate data set.

T2 sequence (P21554 whole entry): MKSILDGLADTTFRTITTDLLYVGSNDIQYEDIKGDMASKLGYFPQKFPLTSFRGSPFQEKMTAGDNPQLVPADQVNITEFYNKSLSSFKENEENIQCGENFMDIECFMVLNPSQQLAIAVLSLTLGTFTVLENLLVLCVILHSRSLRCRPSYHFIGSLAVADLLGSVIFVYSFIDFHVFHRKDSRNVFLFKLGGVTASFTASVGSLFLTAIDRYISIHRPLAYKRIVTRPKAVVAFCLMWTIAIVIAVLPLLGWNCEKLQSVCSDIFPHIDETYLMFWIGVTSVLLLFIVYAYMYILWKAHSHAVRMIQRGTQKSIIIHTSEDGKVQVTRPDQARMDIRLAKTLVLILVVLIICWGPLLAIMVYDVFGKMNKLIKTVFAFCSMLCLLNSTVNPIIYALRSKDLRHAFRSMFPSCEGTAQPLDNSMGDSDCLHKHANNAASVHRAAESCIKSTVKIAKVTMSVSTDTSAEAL
CYP2C9, sequence (P11712 whole entry, canonical isoform): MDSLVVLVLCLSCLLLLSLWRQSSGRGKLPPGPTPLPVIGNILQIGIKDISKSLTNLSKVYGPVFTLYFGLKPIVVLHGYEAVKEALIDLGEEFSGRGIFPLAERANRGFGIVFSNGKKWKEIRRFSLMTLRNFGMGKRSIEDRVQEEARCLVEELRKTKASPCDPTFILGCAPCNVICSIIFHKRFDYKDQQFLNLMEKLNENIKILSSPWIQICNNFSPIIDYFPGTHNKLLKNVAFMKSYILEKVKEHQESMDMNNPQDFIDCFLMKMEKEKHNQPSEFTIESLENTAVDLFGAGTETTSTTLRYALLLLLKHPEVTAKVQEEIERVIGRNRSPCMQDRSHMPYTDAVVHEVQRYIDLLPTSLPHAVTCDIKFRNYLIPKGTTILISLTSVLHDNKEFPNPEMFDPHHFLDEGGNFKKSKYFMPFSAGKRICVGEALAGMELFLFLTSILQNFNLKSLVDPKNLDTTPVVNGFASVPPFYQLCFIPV

As for `O=C(O[C@H](CO)C(F)(F)F)N1C[C@@H]2[C@H](C1)[C@H]2c1ccn(-c2ccc(F)cc2)n1`, the Kp uu at 24 h in series [1] is 1.4. In series [2], the IC50 was 3100 nM. Also, the logD in series [3] was 3.8. Besides, the solubility thermodynamic at 24 h in series [4] stood at 25 µM (≈ 9.98 µg/mL). The CLint scaled in [5] is less than 8 mL/min/kg; in series [8], 52 mL/min/kg; in series [9], 37 mL/min/kg. Also, the half-maximal effective concentration (EC50) in series [6] stood at 1500 nM. In addition, the clearance in series [7] was 61 mL/min/kg; in series [10], 21 mL/min/kg. Also, the Vd in [11] was 1.6 L/kg; in series [12], 1.5 L/kg. In series [13], this compound gave a half-life of 1.7 h. For the same compound, the fraction unbound at 24 h in series [14] amounted to 0.0135. This compound had an inhibition at 3 µM in [15] of less than 10%. The compound also registered a Cmax in [16] greater than 1000 nM. The result in [17] was Active. In addition, in series [18], the inhibition entry is “inactive”. Also, in series [19], the Time came out at 2 h. For the same compound, the inhibition entry in series [20], in series [21], in series [22] and in [23] was “Active” throughout.
